# Experimental data taken from ChEMBL document CHEMBL1140696, “Effects of introduction of hydrophobic group on ribavirin base on mutation induction and anti-RNA viral activity” (2008).
# Key:
# [1] = tested on: Enterovirus C; test: Antiviral activity against poliovirus infected HeLa S3 cells assessed as plaque formation at 0.5 mM relative to control; assay type: functional
# Outline: (§1)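 HeLa S3 cells (DMEM/F-12, 2% dialyzed FBS) were pretreated with nucleoside for 1 h at 37 °C in 1% DMSO final. Cells were infected with poliovirus (1 × 10⁶ PFU in PBS) for 15 min at 23 °C, then kept 6 h at 37 °C with nucleoside. Cell-associated virus was released by three freeze–thaw cycles and titred by plaque assay on HeLa S3 (1% low-melting agarose overlay, 2 days, crystal violet). Titre is given as % of untreated control.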
# [2] = tested on: Enterovirus C; test: Antiviral activity against poliovirus infected HeLa S3 cells assessed as plaque formation at 2 mM; assay type: functional; outline: as §1
# [3] = tested on: Enterovirus C; test: Incorporation of Poliovirus RNA dependent RNA polymerase into sym/sub-C primer
# Outline: (§2)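 NTP was 10–250 µM; reactions ran 2 min at 30 °C and were quenched with EDTA. Products were resolved by 20% denaturing PAGE. Initial rates came from the elongated fraction, and kcat and KM from Lineweaver–Burk plots (mean ± SD, n = 3).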
# [4] = tested on: Enterovirus C; test: Ratio of kcat/Km of Poliovirus RNA dependent RNA polymerase incorporation into sym/sub-U primer; design: unit not given here
# [5] = tested on: Enterovirus C; test: Incorporation of Poliovirus RNA dependent RNA polymerase into sym/sub-U primer; outline: as §2
# [6] = tested on: Enterovirus C; test: Ratio of kcat/Km of Poliovirus RNA dependent RNA polymerase incorporation into sym/sub-C primer relative to control; design: unit not given here
Compound,Activity [1] [%],Activity [2] [%],Km [3] [µM],kcat [3],kcat/Km [4],Km [5] [µM],kcat [5],kcat/Km [6]
NC(=O)c1ncn([C@@H]2O[C@H](CO)[C@@H](O)[C@H]2O)n1 [RIBAVIRIN],40,4,,,,,,
NC(=O)c1nn([C@@H]2O[C@H](COP(=O)(O)OP(=O)(O)OP(=O)(O)O)[C@@H](O)[C@H]2O)cc1I,,,40,1.8 10^-4/s,20,24,4.7 10^-4/s,4.4
CC#Cc1cn([C@@H]2O[C@H](CO)[C@@H](O)[C@H]2O)nc1C(N)=O,94,57,,,,,,
NC(=O)c1nn([C@@H]2O[C@H](CO)[C@@H](O)[C@H]2O)cc1I,76,68,,,,,,
CC#Cc1cn([C@@H]2O[C@H](COP(=O)(O)OP(=O)(O)OP(=O)(O)O)[C@@H](O)[C@H]2O)nc1C(N)=O,,,51,1.3 10^-4/s,9.1,35,3.1 10^-4/s,2.6
Nc1ncnc2c1ncn2[C@@H]1O[C@H](COP(=O)(O)OP(=O)(O)OP(=O)(O)O)[C@@H](O)[C@H]1O,,,110,0.82 10^-4/s,,,,
Nc1nc2c(ncn2[C@@H]2O[C@H](COP(=O)(O)OP(=O)(O)OP(=O)(O)O)[C@@H](O)[C@H]2O)c(=O)[nH]1,,,,,,56,5 10^-4/s,
NC(=O)c1ncn([C@@H]2O[C@H](COP(=O)(O)OP(=O)(O)OP(=O)(O)O)[C@@H](O)[C@H]2O)n1,,,69,5.8 10^-4/s,,34,3.7 10^-4/s,
NC(=O)c1nn([C@@H]2O[C@H](CO)[C@@H](O)[C@H]2O)cc1C#Cc1ccccc1,122,,,,,,,
